ChEMBL document CHEMBL4138126, “Synthesis, antiproliferative, anti-tubulin activity, and docking study of new 1,2,4-triazoles as potential combretastatin analogues” (Eur J Med Chem, 2017)

How the values were obtained:
HL-60 = assay: Cytotoxicity in human HL60 cells assessed as reduction in cell viability incubated for 48 hrs by MTT assay; assay type: functional, cell-based; conditions: HL-60, 48 h
Outline: (§1)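 HepG2 and HL60 (ATCC) grown in DMEM with 10% FBS, 2 mM L-glutamine, penicillin/streptomycin, amphotericin B at 37 °C, 5% CO2. Samples dissolved in DMSO, diluted thousandfold in assay. Cells seeded in serum-free medium, treated with serial concentrations 48 h; MTT 4 h, formazan dissolved in acidified isopropanol, A570. Triplicates averaged; viability relative to untreated/vehicle control.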

HepG2 [1] = assay: Cytotoxicity in human HepG2 cells assessed as reduction in cell viability incubated for 48 hrs by MTT assay; assay type: functional, cell-based; conditions: HepG2, 48 h; outline: as §1
[2] = Inhibition of beta tubulin polymerisation in human HepG2 cells incubated for 2 hrs using TMB substrate by ELISA; assay type: cell-based; conditions: HepG2, 2 h
HepG2 [3] = assay: Inhibition of beta tubulin polymerisation in human HepG2 cells incubated for 2 hrs using TMB substrate by ELISA relative to untreated control; assay type: cell-based; parameters: concentration or dose not given beside the values; conditions: dose or concentration not given here

Row | SMILES | IC50 (HL-60) [µM] | IC50 (HepG2 [1]) [µM] | IC50 [2] [µM] | inhibition (HepG2 [3]) [%]
1 | COc1cccc(-n2nc(C(=O)Nc3ccc(OC)c(OC)c3)nc2-c2cc(OC)c(OC)c(OC)c2)c1 | 14.2 | 32.5 |  | 
2 | CCOc1ccc(-n2nc(C(=O)Nc3ccc(OC)c(OC)c3)nc2-c2cc(OC)c(OC)c(OC)c2)cc1 | 4.3 | 32.8 |  | 
3 | COc1cccc(-n2nc(C(=O)Nc3ccc(F)c(F)c3)nc2-c2cc(OC)c(OC)c(OC)c2)c1 | 31.3 | 11 |  | 
4 | COc1cccc(-n2nc(C(=O)Nc3ccc(F)c(F)c3F)nc2-c2cc(OC)c(OC)c(OC)c2)c1 | 27.2 | 16.3 |  | 
5 | CCOc1ccc(NC(=O)c2nc(-c3cc(OC)c(OC)c(OC)c3)n(-c3cccc(OC)c3)n2)cc1 | 14.5 | 8.75 |  | 
6 | COc1cccc(-n2nc(C(=O)Nc3cc(F)cc(F)c3)nc2-c2cc(OC)c(OC)c(OC)c2)c1 | 54.2 | 1.38 | 1.3 | 65.2
7 | COc1cccc(-n2nc(C(=O)Nc3cc(OC)c(OC)c(OC)c3)nc2-c2cc(OC)c(OC)c(OC)c2)c1 | 6.02 | 8.51 |  | 
8 | COc1cccc(-n2nc(C(=O)Nc3ccccc3OC)nc2-c2cc(OC)c(OC)c(OC)c2)c1 | 29.9 | 29.9 |  | 
9 | COc1ccc(/C=C\c2cc(OC)c(OC)c(OC)c2)cc1O [COMBRETASTATIN A4] | 0.56 | 2.41 | 2.4 | 72.3
10 | CCOc1ccc(NC(=O)c2nc(-c3cc(OC)c(OC)c(OC)c3)n(-c3ccc(OCC)cc3)n2)cc1 | 6 | 29.8 |  | 
11 | COc1cccc(CNC(=O)c2nc(-c3cc(OC)c(OC)c(OC)c3)n(-c3cccc(OC)c3)n2)c1 | > 100 | 0.9 |  | 
12 | COc1cccc(NC(=O)c2nc(-c3cc(OC)c(OC)c(OC)c3)n(-c3cccc(OC)c3)n2)c1 | 15.3 | 15.3 |  | 
